The record followed here is ChEMBL document CHEMBL1157730, “Diaryl piperidines as CB1 receptor antagonists” (Bioorg Med Chem Lett, 2010).

Data set [1] addresses Cannabinoid receptor 1 (Homo sapiens, UniProt P21554). In words: Binding affinity to human CB1 receptor.
Data set [2] concerns the target T1, Cannabinoid receptor 2 (Homo sapiens, UniProt P34972). In words: Binding affinity to human CB2 receptor.
Data set [3] has as its system Mus musculus. In words: Reduction of food intake in DIO mouse model at 3 mg/kg, po after 24 hrs relative to control. Type of data set: functional. The arrangement: scale not given: the % may be the effect or the level left. In short, it runs like this:
(§1)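 Fed diet-induced obese mice; oral dosing 1 h before dark onset; food intake measured at 2, 4, 6 and 24 h and expressed as percent reduction versus vehicle-treated mice; significance threshold p<0.05.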

Data set [4] in a line: Drug level in DIO mouse brain at 3 mg/kg, po after 24 hrs. Format: ADME, organism-based. The arrangement: dose 3 mg/kg, route oral. The settings on record: read-out: Drug uptake. In short, it runs like this: (§2)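 Diet-induced obese mice dosed orally at 3 mg/kg, 1 h before dark onset; total drug concentrations in plasma (ng/mL) and brain (ng/g) measured at the 24-h time point.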

The subject of data set [5] is Mus musculus. In words: Reduction of food intake in DIO mouse model at 3 mg/kg, po after 2 hrs relative to control. Format: functional. The arrangement: scale not given: the % may be the effect or the level left. In short, it runs like this:
as §1

Data set [6] concerns Mus musculus. In words: Reduction of food intake in DIO mouse model at 3 mg/kg, po after 6 hrs relative to control. The arrangement: scale not given: the % may be the effect or the level left. Format: functional. In short, it runs like this:
as §1

Data set [7] is described as follows: Drug level in DIO mouse plasma at 3 mg/kg, po after 24 hrs. The following applies: read-out: Drug uptake. The arrangement: dose 3 mg/kg, route oral. Format: ADME, organism-based. The gist of the method: as §2
The test system of data set [8] is Mus musculus. In words: Reduction of food intake in DIO mouse model at 3 mg/kg, po after 4 hrs relative to control. Type of data set: functional. The arrangement: scale not given: the % may be the effect or the level left. The gist of the method:
as §1

The target of data set [9] is T1, Cannabinoid receptor 2. In words: Binding affinity to human CB2 receptor at 1 uM.

SMILES strings stand for the structures. A value given as a limit tells only on which side of the number the result lay.

Cannabinoid receptor 1, sequence (P21554 whole entry): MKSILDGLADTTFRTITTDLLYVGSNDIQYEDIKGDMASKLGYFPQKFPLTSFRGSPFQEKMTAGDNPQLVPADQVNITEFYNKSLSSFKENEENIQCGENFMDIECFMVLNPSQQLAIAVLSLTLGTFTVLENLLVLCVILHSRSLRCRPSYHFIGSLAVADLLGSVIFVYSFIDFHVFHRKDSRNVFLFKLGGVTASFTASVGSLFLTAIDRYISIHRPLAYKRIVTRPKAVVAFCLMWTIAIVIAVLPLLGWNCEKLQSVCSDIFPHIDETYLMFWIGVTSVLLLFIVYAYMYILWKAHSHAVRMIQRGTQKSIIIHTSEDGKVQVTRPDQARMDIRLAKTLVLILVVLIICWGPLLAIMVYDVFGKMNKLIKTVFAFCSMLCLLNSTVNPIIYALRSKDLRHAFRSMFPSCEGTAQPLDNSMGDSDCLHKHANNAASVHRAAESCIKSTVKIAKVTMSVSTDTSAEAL
T1 sequence (P34972 whole entry): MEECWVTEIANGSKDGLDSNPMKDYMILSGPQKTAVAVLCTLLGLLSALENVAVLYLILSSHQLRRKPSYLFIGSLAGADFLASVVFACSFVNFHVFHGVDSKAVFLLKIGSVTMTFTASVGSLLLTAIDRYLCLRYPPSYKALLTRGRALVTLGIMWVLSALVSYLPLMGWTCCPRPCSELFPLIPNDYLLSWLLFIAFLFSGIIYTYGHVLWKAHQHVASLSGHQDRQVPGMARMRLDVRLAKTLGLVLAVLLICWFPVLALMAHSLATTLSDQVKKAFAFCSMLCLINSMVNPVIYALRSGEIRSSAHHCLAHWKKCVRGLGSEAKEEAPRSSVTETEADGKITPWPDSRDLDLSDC

`CC(=O)N1CCN(C[C@@H]2CC[C@@H](c3ccc(Cl)cc3Cl)N(c3ccc(Cl)cc3)C2)CC1`: the Ki (usually the dissociation constant of the complex between target and ligand, obtained from inhibition or displacement) in data set [1] was 451 nM; in data set [2], more than 1850 nM.

As to `O=S(=O)(NC[C@@H]1CC[C@@H](c2ccc(Cl)cc2Cl)N(c2ccc(Cl)cc2)C1)c1cccnc1`, the Ki is 6 nM in data set [1] and more than 1850 nM in data set [2].

For `N#Cc1ccc(C(=O)NCC[C@@H]2CC[C@@H](c3ccc(Cl)cc3Cl)N(c3ccc(Cl)cc3)C2)cc1`, the values for the Ki in [1] and in data set [2] were 5.1 nM and more than 2450 nM, respectively.

Take `O=S(=O)(NCC[C@@H]1CC[C@@H](c2ccc(Cl)cc2Cl)N(c2ccc(Cl)cc2)C1)C1CC1`: the Ki in [1] is 3.8 nM; in [2] it was more than 2220 nM.

Take `CC(C)CCNS(=O)(=O)[C@@H]1CC[C@@H](c2ccc(Cl)cc2Cl)N(c2ccc(Cl)cc2)C1`: the results for the Ki in [1] and in data set [2] were 9.1 nM and 1380 nM, respectively.

On to `O=S(=O)(C1CC1)N1CCN(C[C@@H]2CC[C@@H](c3ccc(Cl)cc3Cl)N(c3ccc(Cl)cc3)C2)CC1`, for which the Ki was 44 nM in [1] and more than 2220 nM in [2].

Consider `N#Cc1ccc(C(=O)NC[C@@H]2CC[C@@H](c3ccc(Cl)cc3Cl)N(c3ccc(Cl)cc3)C2)cc1`, for which the Activity amounted to 10% in [3], 22% in [5], 24% in [6] and 22% in data set [8]. In addition, the concentration at 24 h was 12 ng/g in [4] and 28 ng/mL in data set [7]. Further, the results for the Ki in data set [1] and in data set [2] were 5 nM and 1410 nM, respectively.

Regarding `N#Cc1ccc(S(=O)(=O)NCC[C@@H]2CC[C@@H](c3ccc(Cl)cc3Cl)N(c3ccc(Cl)cc3)C2)cc1`, the Ki was 4.2 nM in data set [1] and more than 2220 nM in [2].

Regarding `O=C1[C@@H](Cc2ccc(F)c(F)c2)CC[C@H](c2ccc(Cl)cc2)N1c1ccc(Cl)cc1` (relative stereo), the Ki in data set [1] was determined as 444 nM; in data set [2], 574 nM.

Take `O=S(=O)(C[C@@H]1CC[C@@H](c2ccc(Cl)cc2Cl)N(c2ccc(Cl)cc2)C1)NC1CCCCC1`: the Ki in data set [1] amounted to 35 nM; in [2], 1250 nM.

`O=C(NC1CCCCC1)[C@@H]1CC[C@@H](c2ccc(Cl)cc2Cl)N(c2ccc(Cl)cc2)C1`: the Ki in data set [1] was 18 nM; in [2], 368 nM.

With `CC(=O)NCC[C@@H]1CC[C@@H](c2ccc(Cl)cc2Cl)N(c2ccc(Cl)cc2)C1`, the Ki is 42 nM in [1] and more than 2400 nM in data set [2].

As to `O=C1[C@@H](Cc2ccc(F)c(F)c2)CC[C@H](c2ccc(Cl)cc2Cl)N1c1ccc(Cl)cc1` (relative stereo), the Ki was 109 nM in data set [1] and more than 1680 nM in data set [2].

Molecule `O=S(=O)(NC[C@@H]1CC[C@@H](c2ccc(Cl)cc2Cl)N(c2ccc(Cl)cc2)C1)c1cccc2ccccc12` yielded a Ki in data set [1] of 2.3 nM. Also, the inhibition (as a rule, the drop in the measured response relative to a control, in per cent) in data set [9] came out at 5%.

With `O=S(=O)(NCC[C@@H]1CC[C@@H](c2ccc(Cl)cc2Cl)N(c2ccc(Cl)cc2)C1)c1cccnc1`, the Ki is 5.8 nM in [1] and more than 2220 nM in data set [2].

Turning to `CC(C)(C)OC(=O)N1CCN(C[C@@H]2CC[C@@H](c3ccc(Cl)cc3Cl)N(c3ccc(Cl)cc3)C2)CC1`, the Ki in [1] is 8 nM; in [2], more than 1850 nM.

Consider `Fc1ccc(C[C@H]2CC[C@H](c3ccc(Cl)cc3)N(c3ccc(Cl)cc3)C2)cc1F` (relative stereo), for which the Ki in [1] is 72 nM; in [2], more than 1770 nM.

Consider `Fc1ccc(C[C@H]2CC[C@H](c3ccc(Cl)cc3Cl)N(c3ccc(Cl)cc3)C2)cc1F` (relative stereo), for which the Ki in [1] is 15 nM; in [2] it was more than 1850 nM.

Turning to `NC[C@@H]1CC[C@@H](c2ccc(Cl)cc2Cl)N(c2ccc(Cl)cc2)C1`, the Ki is 133 nM in data set [1] and more than 1850 nM in data set [2].

In the case of `Fc1ccc(C[C@H]2CC[C@H](c3ccc(Cl)cc3)N(c3ccc(Cl)cc3Cl)C2)cc1F` (relative stereo), the Ki in data set [1] was 467 nM; in data set [2], more than 1850 nM.

In the case of `NCC[C@@H]1CC[C@@H](c2ccc(Cl)cc2Cl)N(c2ccc(Cl)cc2)C1`, the figures for the Ki in data set [1] and in [2] were 61 nM and more than 2220 nM, respectively.

For the molecule `O=S(=O)(NC[C@@H]1CC[C@@H](c2ccc(Cl)cc2Cl)N(c2ccc(Cl)cc2)C1)C1CC1`, the results for the Ki in [1] and in data set [2] were 158 nM and more than 1850 nM, respectively.

As to `CC(C)CNC(=O)[C@@H]1CC[C@@H](c2ccc(Cl)cc2Cl)N(c2ccc(Cl)cc2)C1`, the values for the Ki in data set [1] and in data set [2] were 33 nM and 1580 nM, respectively.

`CCCS(=O)(=O)NC[C@@H]1CC[C@@H](c2ccc(Cl)cc2Cl)N(c2ccc(Cl)cc2)C1`: the Ki in data set [1] worked out at 48 nM. In data set [9], the inhibition came to 25%.

As for `O=C(NCc1ccc(Cl)cc1)[C@@H]1CC[C@@H](c2ccc(Cl)cc2Cl)N(c2ccc(Cl)cc2)C1`, the Ki in data set [1] is 63 nM; in data set [2], more than 1850 nM.

For the molecule `Fc1ccc(C[C@@H]2CC[C@H](c3ccc(Cl)cc3)N(c3ccc(Cl)cc3)C2)cc1F` (relative stereo), the values for the Ki in data set [1] and in data set [2] were more than 1640 nM and more than 1850 nM, respectively.

Consider `O=C(NC[C@@H]1CC[C@@H](c2ccc(Cl)cc2Cl)N(c2ccc(Cl)cc2)C1)C1CC1`, for which the affinity in data set [1], expressed as Ki, was 112 nM. Besides, in [9], the inhibition is 25%.

With `CC(C)(C)CCN1CCN(C[C@@H]2CC[C@@H](c3ccc(Cl)cc3Cl)N(c3ccc(Cl)cc3)C2)CC1`, the values for the Ki in data set [1] and in data set [2] were 57 nM and more than 1500 nM, respectively.

On to `O=C1[C@H](Cc2ccc(F)c(F)c2)CC[C@H](c2ccc(Cl)cc2)N1c1ccc(Cl)cc1` (relative stereo), for which the values for the inhibitory constant (Ki) in [1] and in [2] were 714 nM and more than 1780 nM, respectively.

On to `Clc1ccc(N2C[C@H](CN3CCNCC3)CC[C@H]2c2ccc(Cl)cc2Cl)cc1`, for which the Ki in [1] was 554 nM; in [2] it was more than 2000 nM.

With `CS(=O)(=O)N1CCN(C[C@@H]2CC[C@@H](c3ccc(Cl)cc3Cl)N(c3ccc(Cl)cc3)C2)CC1`, the Ki in [1] was 690 nM; in [2], more than 1850 nM.

As for `O=S(=O)(NCCC1CCC(c2ccc(Cl)cc2Cl)N(c2ccc(Cl)cc2)C1)C1CC1` (stereo in doubt; 14f), the Activity came out at 37% in [3], 39% in data set [5], 38% in [6] and 37% in [8]. The concentration at 24 h in data set [4] turned out to be 66 ng/g; in [7] it was 15 ng/mL. Moreover, the Ki in [1] is 3.4 nM; in data set [2], more than 2400 nM.

On to `O=S(=O)(NCCC1CCC(c2ccc(Cl)cc2Cl)N(c2ccc(Cl)cc2)C1)C1CC1` (single isomer, unassigned; enantiomer 2), for which the figures for the Ki in data set [1] and in [2] were 57 nM and more than 2400 nM, respectively.

In the case of `CC(C)(C)CC(=O)N1CCN(C[C@@H]2CC[C@@H](c3ccc(Cl)cc3Cl)N(c3ccc(Cl)cc3)C2)CC1`, the Activity in data set [3] worked out at 9%; in data set [5], 0%; in data set [6], 3%; in data set [8] it was 0%. Further, the results for the Ki in data set [1] and in data set [2] were 13 nM and more than 2400 nM, respectively. Besides, the concentration at 24 h in data set [7] was 1 ng/mL.

On to `O=C(NC1CCC1)[C@@H]1CC[C@@H](c2ccc(Cl)cc2Cl)N(c2ccc(Cl)cc2)C1`, for which the Ki came out at 33 nM in data set [1] and 1380 nM in data set [2].
